Experimental data of several laboratories.
Protocols differ between the studies behind these lines.
Target: Tyrosine-protein kinase Lck (LCK, Homo sapiens, UniProt P06239)

Compound | test | setting | endpoint | result
Nc1ncc(-c2nc(N3CCOCC3)nc(N3CCOCC3)n2)c(C(F)F)n1 | enzyme activity, inhibitor | 10 µM | remaining activity | 92%
Cc1nn(C)cc1-c1nc2c(N3CCN(Cc4ccc(Cl)cc4)CC3)c(Cl)cnc2[nH]1 | binding, competition with immobilised ligand | 1 µM | remaining binding | 100%
CC(C)(C)c1cc(C=C(C#N)C#N)cc(Br)c1O | enzyme activity, inhibitor | 0.5 µM | remaining activity | 87.8%
C#Cc1n[nH]c2c(-c3cn([C@@H](C)c4ccccc4)c(=O)[nH]c3=O)cc(F)cc12 | enzyme activity, inhibitor | 0.1 µM | inhibition | 10.5%
N#CC1(c2ccccn2)CCN(Cc2cc(C(=O)O)c(=O)n3ccccc23)CC1 | cell-free assay, competition with immobilised ligand | 1 µM | remaining binding | 97%
Cn1cc(-c2cc(F)cc(N3CCn4c(cc5c4CCCC5)C3=O)c2CO)cc(Nc2ccc(N3CCN(C4COC4)CC3)cn2)c1=O | enzyme activity, inhibitor | 0.1 µM | inhibition | -1%
Cn1cncc1[C@](O)(COc1ccc(C#N)cc1-c1ccc(OC(F)(F)F)cc1)c1ccc(C#N)cc1 | cell-free assay, competition with immobilised ligand | 1 µM | remaining binding | 82%
C#Cc1n[nH]c2c(-c3cn([C@@H](C)c4ccccn4)c(=O)[nH]c3=O)cc(F)cc12 | enzyme activity, inhibitor | 0.1 µM | inhibition | 8.8%
O=c1[nH]c2ccccc2n1C1CCN(Cc2ccc(-c3[nH]c4cc5ncnc5cc4nc3-c3ccccc3)cc2)CC1 | enzyme activity, inhibitor | 0.5 µM | remaining activity | 98.2%
COc1ncccc1-c1cnn2ccc(N3CCN(C(=O)OC(C)C)CC3)nc12 | binding, competition with immobilised ligand | 1 µM | remaining binding | 100%
Clc1ccc2c(C3CCN(CCc4c[nH]c5ccccc45)CC3)c[nH]c2c1 | enzyme activity, inhibitor | 10 µM | inhibition | 66%
